KCNK9 inh: blocks the human KCNK9 two-pore domain potassium channel. AID 488922. HEK293 KCNK9, FluxOR thallium flux fluorescence; active compounds read low. B-score at 10 µM. hit rate 1.2% among 310,000. Q9NPC2;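 active means ratio B-score over 3 SD below the library mean, with starting fluorescence within 5 SD of its mean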;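 further: negative B-score means less thallium flux so channel inhibition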
KCNQ1 block: blocks the human KCNQ1 potassium channel; P51787; CHO-K1 KCNQ1, FluxOR thallium flux fluorescence; active compounds read high; B-score at 10 µM; hit rate 1.3% among 310,000;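 active means compounds whose thallium flux B-score, printed positive for inhibition, exceeds three library SD while starting fluorescence stays within three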;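 further: channel opened by potassium depolarization with thallium stimulus after 20 min compound exposure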
KCNQ1 act: potentiates or activates the human KCNQ1 potassium channel; AID 2648; P51787; hit rate 0.35% among 310,000; CHO-K1 KCNQ1, thallium flux FluxOR fluorescence; active compounds read high; B-score at 10 µM;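 active means fluorescence ratio B-score, a plate-corrected score, at least three library SD, with initial intensity B-score within 5 SD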
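Test system: CHO-K1 cells stably expressing KCNQ1 / Medium: assay buffer / Also added: depolarizing K+/Tl+ stimulus, K2SO4 and Tl2SO4 each 12.5 mM in 5x stock / Incubation: 90 min dye loading and 20 min compound exposure, both at room temperature / Signal: thallium influx via FluxOR fluorescence, kinetic imaging / Evaluation: B score of baseline-normalized fluorescence ratio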
hERG protect: shields human hERG channel from block by proarrhythmic agents; CHO-hERG, FluxOR thallium flux, dofetilide IC70 present; activation (rescue from dofetilide block), less the hit threshold, % at 10 µM; hit rate 0.51% among 310,000;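 active means activation above the mean of controls blocked by dofetilide plus 5 SD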;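 further: thallium influx through hERG after potassium depolarization seen as dye fluorescence rise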
Target sequence (Q12809 whole entry, looked up): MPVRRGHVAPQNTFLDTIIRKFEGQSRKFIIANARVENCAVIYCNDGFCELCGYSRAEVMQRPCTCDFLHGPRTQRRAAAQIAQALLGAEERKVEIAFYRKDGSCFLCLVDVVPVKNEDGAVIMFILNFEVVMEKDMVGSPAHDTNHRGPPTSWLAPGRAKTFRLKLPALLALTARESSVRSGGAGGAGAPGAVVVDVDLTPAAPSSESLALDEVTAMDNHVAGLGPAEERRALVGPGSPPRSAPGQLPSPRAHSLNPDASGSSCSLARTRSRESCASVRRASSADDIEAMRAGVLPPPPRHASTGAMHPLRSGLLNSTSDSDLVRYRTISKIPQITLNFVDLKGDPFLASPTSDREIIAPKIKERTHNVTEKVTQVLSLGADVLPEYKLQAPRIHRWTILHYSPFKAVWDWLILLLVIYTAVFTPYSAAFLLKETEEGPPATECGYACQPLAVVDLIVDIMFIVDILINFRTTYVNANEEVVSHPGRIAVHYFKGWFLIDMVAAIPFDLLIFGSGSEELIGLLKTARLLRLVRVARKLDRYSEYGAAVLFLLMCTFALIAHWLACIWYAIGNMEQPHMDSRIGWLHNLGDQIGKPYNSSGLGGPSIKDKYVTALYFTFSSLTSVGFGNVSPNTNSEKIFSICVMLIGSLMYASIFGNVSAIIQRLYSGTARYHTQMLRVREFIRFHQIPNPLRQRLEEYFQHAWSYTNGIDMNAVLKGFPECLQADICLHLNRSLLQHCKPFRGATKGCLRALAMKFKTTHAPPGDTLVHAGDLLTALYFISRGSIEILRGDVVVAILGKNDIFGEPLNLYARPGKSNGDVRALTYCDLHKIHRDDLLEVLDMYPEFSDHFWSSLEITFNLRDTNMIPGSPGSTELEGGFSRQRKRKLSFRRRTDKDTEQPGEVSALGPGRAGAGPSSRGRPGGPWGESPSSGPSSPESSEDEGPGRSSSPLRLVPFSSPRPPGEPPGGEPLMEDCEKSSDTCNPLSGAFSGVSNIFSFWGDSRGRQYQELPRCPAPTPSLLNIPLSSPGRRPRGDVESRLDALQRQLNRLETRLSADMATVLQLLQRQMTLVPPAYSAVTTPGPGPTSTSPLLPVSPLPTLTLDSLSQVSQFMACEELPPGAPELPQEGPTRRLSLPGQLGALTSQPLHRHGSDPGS
KCNK3 inh: human KCNK3 channel inhibition, primary screen. O14649. B-score at 10 µM. AID 602410. CHO-KCNK3 thallium flux, FluxOR fluorescence; active compounds read low. hit rate 0.84% among 340,000;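 active means B-score under library mean minus 4 SD, starting fluorescence ratio at most library mean plus 5 SD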;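 further: more negative B-score means stronger inhibition of thallium flux through KCNK3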
Kir21 block: Kir2.1 (mouse) channel inhibition | P35561 | HEK293-Kir2.1, FluxOR thallium flux fluorescence; active compounds read low | B-score at 10 µM | hit rate 0.85% among 310,000;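 active means fluorescence ratio B-score at or below minus 3 SD of library scores, with starting-brightness B-score within 2 SD, cut at about -4.2 in these data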;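 further: channel flux triggered by added potassium and thallium sulfate stimulus; B-score of peak minus minimum fluorescence over baseline after thallium stimulus; more negative B-score means stronger Kir2.1 block with less thallium influx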
KCNK9 inh conf: confirmation of human KCNK9 potassium channel inhibitors; inhibition, % at 10 µM; shares compounds with KCNK9 inh; HEK293 KCNK9 cells, FluxOR thallium flux fluorescence; AID 492992; hit rate 43% among 4,900;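 active means thallium signal inhibited by more than 5 SD of the compound-free buffer control wells, on both duplicate plates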;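 further: 0% = assay buffer control wells without compound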
Kir2-1 spec: selectivity of KCNK9 modulators against mouse Kir2.1; inhibition, % at 10 µM; AID 492993; hit rate 4% among 4,900; shares compounds with KCNK9 inh; Kir2.1 cells, FluxOR thallium flux fluorescence;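 active means thallium signal drop more than 5 SD beyond the mean of the no-compound control wells, seen in both duplicate plates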;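 further: signal is fluorescence rise after thallium addition divided by baseline fluorescence; plate controls were assay buffer only for no effect and full block by chlorpromazine control for full effect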
KCNK9 uninduced: second counter-screen for KCNK9 modulators: effect in non-induced cells | shares compounds with KCNK9 inh | non-induced KCNK9-HEK293, FluxOR thallium flux | inhibition, % at 10 µM | hit rate 40% among 4,900;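 active means thallium signal drop beyond 5 SD of the untreated control mean, on both duplicate plates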;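 further: plate controls were buffer only IC0 wells for no effect and SID17386958 at its maximal inhibitory level for full effect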
* hit, by the source's call; i = inactive; nt = no result shown. Most compounds without a hit are left out; they make up all but 3.8% or so of the library.

SMILES	KCNK9 inh	KCNQ1 block	KCNQ1 act	hERG protect	KCNK3 inh	Kir21 block	KCNK9 inh conf	Kir2-1 spec	KCNK9 uninduced
Cc1cccc(/C(N)=N/OC(=O)Cc2ccccc2)c1	i	i	i	-8.1	i	0.56	nt	nt	nt
CCOC(=O)c1sc(N(Cc2ccccc2)C(=O)CCl)nc1C	i	i	i	-14.4	i	-0.53	nt	nt	nt
COc1ccccc1-c1nc(C#N)c(N2CCN(c3cccc(Cl)c3)CC2)o1	-8.58*	i	i	-13.4	i	-1.79	47.5%*	i	i
Cc1cccc(Cn2cc(/C=C/[N+](=O)[O-])c3ccccc32)c1	i	i	i	-21.0	i	-2.55	nt	nt	nt
CCC1Oc2ccccc2N(CC(=O)NCCN2CCCC2)C1=O (configuration not stated)	i	i	i	-5.7	i	-0.42	nt	nt	nt
O=C(Nc1ccc(Cl)cc1)N1CCOC12CCC1(CC2)OCCO1	i	i	i	-19.7	i	0.3	nt	nt	nt
Cc1ccc(C)c(CSc2nnc(-c3cccs3)n2Cc2ccco2)c1	-12*	i	i	-12.6	i	-5.05*	36.0%*	61.0%*	42.5%*
O=c1c2sccc2nc(SCc2ccc([N+](=O)[O-])cc2)n1Cc1ccccn1	-9.57*	i	i	-11.6	i	-1.57	74.0%*	i	27.5%*
COc1ccc(N2C(=O)CSC23C(=O)N2c4c(cccc43)C(C)=CC2(C)C)cc1 (configuration not stated)	-8.65*	i	i	-11.7	i	1.23	i	i	46.0%*
O=C(NCCC1=CCCCC1)c1ccc(Cl)c(S(=O)(=O)N2CCCCC2)c1	i	i	i	-4.8	i	0.2	i	i	i
CC(CCCC(C)(C)O)NC(=O)c1ccc(OC2CCN(C(=O)C3CC3)CC2)cc1 (configuration not stated)	i	i	i	-11.5	i	-0.93	nt	nt	nt
Cc1ccc2c(c1)N(C(=O)NC1CCCCC1)C(C)(C)CC2C (configuration not stated)	i	i	i	-16.2	i	-0.36	i	i	i
COc1ccc(-c2cc(-c3nnc(-c4ccncc4)o3)c3ccccc3n2)cc1	i	i	i	-3.4	i	1.55	nt	nt	nt
Cc1nn2cc(-c3ncc(C(F)(F)F)cc3Cl)cnc2c1Br	i	i	i	-1.5	i	0.08	nt	nt	nt
CC1Cc2ccccc2N1C(=S)NC1CCCC1 (configuration not stated)	i	i	i	-12.8	i	-1.39	i	i	i
CC1Cc2ccccc2N1C(=O)CCn1c(=O)sc2ccccc21 (configuration not stated)	i	i	i	-10.0	i	-3.67	i	i	i
CCn1cc(C2=NC(CCSC)CO2)c2ccccc21 (configuration not stated)	i	i	i	-22.2	i	-0.35	i	i	i
CCOC(=O)COc1cc(-n2c(=S)[nH]c3cc(OC)c(OC)cc3c2=O)c(Cl)cc1Cl	-13.1*	i	16*	-5.8	i	0.52	53.5%*	i	i
Nc1nc(Cn2nnc(-c3ccccc3Cl)n2)nc(N2CCOCC2)n1	i	i	i	-14.7	i	1.9	nt	nt	nt
CC(C)COc1ccc(C(=O)N(CC(=O)Nc2ccccc2C(F)(F)F)Cc2ccco2)cc1	i	i	i	-14.1	i	0.57	i	i	i
CCOc1ccccc1OCCOc1ccccc1CC	i	i	i	-7.5	i	-1.87	i	i	i

Screening data: PubChem, Johns Hopkins Ion Channel Center
